Measured values pooled from the literature.
Each line is one published result; the experiments were not run side by side.
MET Y1235D: Hepatocyte growth factor receptor (MET, Homo sapiens, UniProt P08581, Y1235D)
MET: Hepatocyte growth factor receptor (MET, Homo sapiens, UniProt P08581)
MET M1250T: Hepatocyte growth factor receptor (MET, Homo sapiens, UniProt P08581, M1250T)

`N[C@H]1CCN(c2nccc(-c3cnn4ncccc34)n2)C1` has a remaining binding of 100% (MET Y1235D; binding; 1 µM).
For `Cc1ccc(NC(=O)c2ccc(C)c(C(F)(F)F)c2)cc1C#Cc1nn(C2CCC(O)CC2)c2ncnc(N)c12` (stereo not drawn), the remaining signal was 124% (Hepatocyte growth factor receptor (MET, Homo sapiens, UniProt P08581, D1228H); cell-free assay; 10 µM).
For `O=C(Nc1ccc(Cl)cc1)c1ccccc1NCc1ccncc1`, the remaining signal was 92.2% (MET; cell-free assay; 0.5 µM).
`CC1=C(C#N)[C@@H](c2ccc3[nH]nc(C)c3c2)C(C#N)=C(c2ccc(Cl)cc2)N1` gave a remaining binding of 52.6% (MET Y1235D; cell-free assay, competition with immobilised ligand; 1 µM).
`CN(C)c1ncc(F)c(-c2cnn3ncccc23)n1` gave a remaining binding of 100% (MET M1250T; binding; 1 µM).
With `CC(C)(C)c1nc(-c2cccc(NS(=O)(=O)c3c(F)cccc3F)c2F)c(-c2ccnc(N)n2)s1` the remaining activity was 89% (MET; enzyme activity, inhibitor, radiometric; 1 µM).
The remaining activity of `Cc1sc(C(=O)NC2COC2)cc1-n1cc(NC(=O)Nc2c(F)cccc2Cl)cn1` is reported as 77% (MET; enzyme activity, inhibitor; 10 µM).
For `CN(CCCC(F)(F)F)c1nccc(-c2cnn3ncccc23)n1`, the remaining binding was 100% (MET; binding; 1 µM).
`Cc1c[nH]c2nccc(Oc3c(F)cc(Nc4cc(Cl)nc(N)n4)cc3F)c12` has a remaining binding of 83% (MET; cell-free assay, competition with immobilised ligand; 0.1 µM).
The activity vs control of `Cc1cc(NC(=O)c2cccc3cc(-c4cccc5[nH]nc(N)c45)ccc23)ccc1F` is reported as 104% (MET; enzyme activity, inhibitor; 0.1 µM).
`CC1CCCN1c1nccc(-c2cnn3ncccc23)n1` (stereo not drawn) gave a remaining binding of 100% (MET M1250T; binding; 1 µM).
For `CO[C@@H](C)c1c(Nc2ccc([C@H](N(C)C(=O)C3CCS(=O)(=O)CC3)C(F)(F)F)cc2)cnc2cc(Cl)nn12`, the remaining binding was 100% (MET Y1235D; cell-free assay, competition with immobilised ligand; 1 µM).
The remaining binding of `c1cnn2ncc(-c3ccnc(N4CCC45COC5)n3)c2c1` is reported as 80% (MET Y1235D; binding; 1 µM).
With `Nc1ncnc2occ(-c3ccc(NC(=O)Nc4cc(C(F)(F)F)ccc4F)cc3)c12` the remaining signal was 1.6% (MET Y1235D; cell-free assay; 20 µM).
The inhibition of `CC/C(=N\NC(=O)NCc1cccc(O)c1)c1ccc(O)c(C)c1O` is reported as 0.7% (MET Y1235D; enzyme activity, inhibitor; 0.1 µM).
With `COc1cc(Cl)c(C(=O)N[C@@H](CN[C@H]2CC[C@@H](N)CC2)Cc2ccc(C#N)cc2)cc1-c1ccc(CN[C@H](C)c2ccc(C)cc2)o1` the remaining activity was 63% (MET; enzyme activity, inhibitor; 1 µM).
`C[C@H]1CCN(c2nccc(-c3cnn4ncccc34)n2)C1` has a remaining binding of 94% (MET; binding; 1 µM).
The inhibition of `CN(C)C1CCN(CC#Cc2nn(C3CCCC3)c3nc(NCc4ccccc4)ncc23)C1` (stereo not drawn) is reported as 28% (MET; enzyme activity, inhibitor, FRET; 1 µM).
`O=C1NC(=O)c2cc(Nc3ccc(F)cc3)c(Nc3ccc(F)cc3)cc21` has a remaining signal of 96.7% (MET; cell-free assay; 0.5 µM).
For `CC(=O)Nc1c(C(C)=O)c(=O)n(C)c2nc(-c3ccc(Cl)cc3Cl)c(-c3ccc(Cl)cc3)cc12`, the remaining binding was 100% (MET; cell-free assay, competition with immobilised ligand; 1 µM).
The remaining activity of `Cc1cnc(NC2CCOCC2)nc1-n1cnc(C(=O)NC(CN)c2cc(F)cc(Cl)c2)c1` (stereo not drawn) is reported as 101% (MET; enzyme activity, inhibitor, radiometric; 1 µM).
For `O=C(Nc1cnn(-c2csc(C(=O)NC3COC3)c2)c1)Nc1ccccc1Cl`, the remaining activity was 102% (MET; enzyme activity, inhibitor; 5 µM).
`Cc1c(NC(=O)c2cc(C(N)=O)nc3cc(F)ccc23)c(C(F)(F)F)nn1Cc1ccc(C(C)(C)C)cc1` has a remaining binding of 84% (MET Y1235D; cell-free assay, competition with immobilised ligand; 1 µM).
The remaining signal of `Cc1ccc(C(=O)Nc2ccc(CN3CCN(C)CC3)c(C(F)(F)F)c2)cc1C#Cc1cnc2cccnn12` is reported as 86% (MET M1250T; cell-free assay; 23.5 nM).
For `CN1CCN(c2cnc3c(C4CCN(C(=O)c5ccc(OC(F)(F)F)cc5N)CC4)ncnc3c2)CC1`, the remaining binding was 100% (MET M1250T; cell-free assay, competition with immobilised ligand; 1 µM).
The remaining signal of `O=C1Nc2ccc(Cl)cc2C1=Cc1cc(Cl)c(O)c(Cl)c1` is reported as 96.4% (MET; cell-free assay; 0.5 µM).
For `O=C(O)[C@H]1[C@H](Cn2nnc3ccccc3c2=O)CC[C@@H]1C(=O)c1ccc(OCCC2CCOCC2)cc1`, the remaining binding was 100% (MET Y1235D; cell-free assay, competition with immobilised ligand; 1 µM).
`COc1cc(Nc2c(C#N)cnc3cc(OCCCN4CCN(C)CC4)c(OC)cc23)c(Cl)cc1Cl` gave a remaining signal of 84.5% (MET; cell-free assay; 0.5 µM).
With `CNC(=O)c1cc2c(Oc3ccc(NC(=O)C4(C(=O)Nc5ccc(F)cc5)CC4)cc3)ccnc2cc1OC` the inhibition was 100% (Hepatocyte growth factor receptor (MET, Homo sapiens, UniProt P08581, D1228N); enzyme activity, inhibitor, radiometric; 1 µM).
With `CC(C)CC(=O)N1CCc2nc(-c3ccc(Br)cc3)nc(N(C)Cc3ccccc3)c2C1` the remaining binding was 100% (MET Y1235D; cell-free assay, competition with immobilised ligand; 0.1 µM).
